According to article PMC4423805 (Science (New York, N.Y.), 2015):

Columns and labels:
[1] = biological target: CBFβ-SMMHC binding to the RUNX1 Runt domain; experiment: FRET assay of CBFβ-SMMHC binding to RUNX1 Runt domain; conditions: read-out: FRET IC50; 10 nM Cerulean-Runt domain and 10 nM Venus-CBFβ-SMMHC
Procedure, shortened: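 FRET binding assay with 10 nM Cerulean-RUNX1 Runt domain and 10 nM Venus-CBFβ-SMMHC titrated with test compound. Read-out is the emission intensity ratio at 525/474 nm. Untagged CBFβ (100 and 1000 nM) served as a dissociation reference. IC50 was fitted from the mean and SD of three independent measurements.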

[2] = Stability in liver microsomes; type: in vitro ADME
[3] = test system: primary human inv(16) AML samples; experiment: Colony-forming units, primary inv; type: cell-based
Procedure, shortened: (§1)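 Colony-forming unit assays on CD34+ purified primary human cells treated with the test compound at set concentrations (5 and 10 μM cited for inv(16) samples): inv(16) AML, normal-karyotype AML, or cord blood. Colonies are expressed as percent of DMSO vehicle control. Assays were run in triplicate, with SD; significance by unpaired t-test.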

[4] = biological target: RUNX1, endogenous in ME-1 cells (human (endogenous in ME-1)) (UniProt Q01196); experiment: co-IP
CBFβ-SMMHC = experiment: Isothermal titration calorimetry; type: binding; conditions: read-out: dissociation constant (KD), ITC
ME-1 cells = experiment: Annexin V and 7AAD viability staining, ME-1; type: cell-based, human; conditions: read-out: ME-1 cell growth IC50, 48 hours
Procedure, shortened: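 ME-1 inv(16) cells exposed to the test compound across a dose range for 48 hours, then scored by annexin V and 7AAD viability staining. Values are normalized to the DMSO-treated group. Each point is the mean of triplicate experiments, with SD.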

[5] = test system: normal human bone marrow cells; experiment: MTT assay, normal human bone marrow cells; type: cell-based; conditions: read-out: IC50 in normal human bone marrow cells, 48 hours
Procedure, shortened: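 Normal human bone marrow cells treated with a dose range of test compound for 48 hours and assessed by MTT conversion. Values are normalized to the DMSO-treated group. Each point is the mean of triplicate experiments, with SD.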

[6] = Pharmacokinetics in mouse plasma; type: in vivo
[7] = test system: 11 human leukemia cell lines; experiment: Panel of 11 human leukemia cell lines; type: cell-based
CBFβ-SMMHC-RUNX1 binding = experiment: Coimmunoprecipitation of CBFβ-SMMHC-RUNX1 in ME-1 cells; type: cell-based, human; conditions: 1 μM, 6 hours
Procedure, shortened: (§2)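 ME-1 cells treated with 1 μM test compound for 3 and 6 hours. RUNX1 association with CBFβ and with CBFβ-SMMHC was assessed by coimmunoprecipitation, and binding was quantified from three experiments.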

CBFβ-RUNX1 binding = experiment: Coimmunoprecipitation of CBFβ-RUNX1 in ME-1 cells; type: cell-based, human; conditions: 1 μM
Procedure, shortened: as §2

[8] = test system: RUNX1, CBFβ, and CBFβ-SMMHC; experiment: Protein stability of RUNX1, CBFβ and CBFβ-SMMHC; type: cell-based
[9] = test system: RUNX1 occupancy at RUNX3, CSF1R, and CEBPA promoters; experiment: Chromatin immunoprecipitation of RUNX1 occupancy, ME-1 cells; type: cell-based, human; conditions: 6 hours
Procedure, shortened: (§3)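 Chromatin immunoprecipitation of RUNX1 at the RUNX3, CSF1R and CEBPA loci in ME-1 and U937 cells treated with 1 μM test compound for 6 hours. Occupancy is expressed as fold enrichment relative to DMSO-treated cells. Data are means of triplicate experiments with SD; significance by unpaired t-test.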

[10] = test system: RUNX1 occupancy at RUNX3, CSF1R, and CEBPA promoters; experiment: Chromatin immunoprecipitation of RUNX1 occupancy, U937 cells; type: cell-based, human; conditions: inv(16)-negative U937 cells, 1 μM
Procedure, shortened: as §3

[11] = test system: expression of RUNX3, CSF1R, and CEBPA; experiment: qRT-PCR expression of RUNX1 target genes, ME-1 cells; type: cell-based, human; conditions: 6 or 12 hours
Procedure, shortened: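 qRT-PCR of RUNX3, CSF1R, CEBPA and control gene PIN1 in ME-1 and U937 cells treated with 1 μM test compound for 6 and 12 hours. Expression is normalized to the DMSO control group. Data are means of triplicate experiments with SD; significance by unpaired t-test.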

[12] = test system: Cbfb+/MYH11:Ras+/G12D leukemic cells; experiment: inv; type: in vivo, mouse; conditions: 200 mg/kg of body weight per day for 10 days, days 5 to 15 posttransplantation
Procedure, shortened: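 Mice (n = 11 per group) were transplanted with 2 × 10^3 Cbfb+/MYH11;Ras+/G12D leukemic cells. After 5 days for engraftment, they received DMSO vehicle or 200 mg/kg/day test compound for 10 days (days 5–15 post-transplant). Disease latency was followed by Kaplan-Meier survival.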

[13] = Toxicity after 7 days of administration; type: in vivo
[14] = test system: primary human inv(16) AML samples; experiment: Viability; type: cell-based; conditions: 48 hours, 5 and 10 μM
Procedure, shortened: (§4)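 Primary human AML cells treated with test compound at set concentrations for 48 hours, and viability read by annexin V/7AAD relative to DMSO vehicle. Inv(16) material comprised four CD34+ purified samples; normal-karyotype AML samples were used as given. Each sample was the average of duplicate treatments, with mean and SD across samples.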

[15] = test system: primary human AML samples with normal karyotype; experiment: Viability; type: cell-based; conditions: 48 hours
Procedure, shortened: as §4

[16] = test system: primary human AML samples with normal karyotype; experiment: Colony-forming units, normal karyotype AML samples; type: cell-based
Procedure, shortened: as §1

CD34+ cord blood cells = experiment: Colony-forming units, CD34+ cord blood cells; type: cell-based, human
Procedure, shortened: as §1

CBFβ = experiment: 15N-1H HSQC / STD NMR binding to CBFβ; conditions: upon addition of compound
Runt domain = experiment: 15N-1H HSQC / STD NMR binding to Runt domain

Chain of RUNX1, endogenous in ME-1 cells (human (endogenous in ME-1)) (Q01196 whole entry): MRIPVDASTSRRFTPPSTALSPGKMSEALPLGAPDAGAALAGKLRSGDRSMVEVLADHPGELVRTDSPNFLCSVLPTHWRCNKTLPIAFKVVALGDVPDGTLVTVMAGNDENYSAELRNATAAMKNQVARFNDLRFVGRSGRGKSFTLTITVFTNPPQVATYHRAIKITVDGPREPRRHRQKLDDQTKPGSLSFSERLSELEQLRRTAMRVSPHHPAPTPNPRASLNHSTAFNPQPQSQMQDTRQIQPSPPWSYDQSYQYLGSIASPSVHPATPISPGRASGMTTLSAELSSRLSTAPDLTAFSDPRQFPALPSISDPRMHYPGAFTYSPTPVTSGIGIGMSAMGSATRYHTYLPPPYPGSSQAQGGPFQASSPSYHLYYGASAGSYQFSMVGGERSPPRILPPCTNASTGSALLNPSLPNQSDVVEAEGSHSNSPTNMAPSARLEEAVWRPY
Chain of CBFβ-SMMHC (Q13951 1-165 limits assumed): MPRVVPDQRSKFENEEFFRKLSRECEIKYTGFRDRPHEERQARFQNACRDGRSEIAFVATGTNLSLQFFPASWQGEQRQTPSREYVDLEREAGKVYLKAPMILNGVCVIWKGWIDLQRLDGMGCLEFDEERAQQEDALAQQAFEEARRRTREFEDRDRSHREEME

**Q.** For `FC(F)(F)Oc1ccc2nc(-c3ccccn3)[nH]c2c1` [AI-10-47], which IC50 [1] is on record?
**A.** 2000 ± 30 nM

**Q.** What about the “stability in liver microsomes” value [2] of the same compound?
**A.** reduced the metabolic liability

**Q.** What about the “change in CFUs of inv(16) AML cells” value [3] of the same compound?
**A.** no change

**Q.** For CBFβ-SMMHC, endogenous in ME-1 cells, which percent dissociation with AI-10-49 (1 μM, 6 hours) [4] is on record?
**A.** 90%

**Q.** What does the source list for AI-10-49?
**A.** IC50 [1]: 260 ± 10 nM; Kd (CBFβ-SMMHC): 168 nM; IC50 (ME-1 cells): 600 nM; IC50 [5]: > 25 µM; half-life (t½) [6]: 380 min; sensitivity of leukemia cell line panel [7]: ME-1 cells were the only cell line highly sensitive; dissociation of RUNX1 from CBFβ-SMMHC (CBFβ-SMMHC-RUNX1 binding): 90%; effect on CBFβ-RUNX1 association (CBFβ-RUNX1 binding): only a modest effect; stability of RUNX1, CBFβ, and CBFβ-SMMHC [8]: not affected; RUNX1 occupancy at CEBPA promoter ([9]; 1 μM, relative to DMSO): 8 fold; RUNX1 occupancy at CSF1R promoter ([9]; 1 μM, relative to DMSO): 2.2 fold; RUNX1 occupancy at RUNX3 promoter ([9]; 1 μM, relative to DMSO): 8 fold; RUNX1 occupancy at control loci [9]: no enrichment was observed; RUNX1 occupancy increase in U937 cells [10]: Neither; expression of RUNX3, CSF1R, and CEBPA ([11]; 1 μM): increased expression; expression of control gene PIN1 [11]: no effect; median latency (survival) [12]: 61 days; toxicity [13]: no evidence of toxicity; viability of inv(16) patient cells [14]: reduced; viability of normal karyotype AML samples [15]: not affected; inhibition of CFUs of inv(16) AML cells ([3]; 5 μM): 40%; inhibition of CFUs of inv(16) AML cells ([3]; 10 μM): 60%; change in CFUs of AML cells with normal karyotype [16]: no change; change in CFUs of CD34+ cord blood cells (CD34+ cord blood cells): no change

**Q.** Which results are given for `COc1ccc2nc(-c3ccccn3)[nH]c2c1` [AI-4-57]?
**A.** IC50 [1]: 22000 ± 8000 nM; chemical shift changes in HSQC spectrum of CBFβ (CBFβ): chemical shift perturbations; interaction with Runt domain by NMR (Runt domain): No interaction was observed; half-life (t½) [6]: 37 min
